Measurements as given in PMC8451875 (British Journal of Clinical Pharmacology, 2021).

Tests used:
[1] = Phase I 2-way drug interaction study, steady-state plasma pharmacokinetics; assay type: in vivo, healthy adults
Outline: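 After an overnight fast of ≥8 h and a moderate-fat meal 30 min before dosing, each drug was given once daily in fixed sequence. Plasma was sampled predose daily, then postdose on the final dosing day at 1–24 h, extended to 72 h or 96 h. Noncompartmental ln-transformed AUC0-t, Cmax and Ct were fitted by linear mixed model (period fixed, participant random) for GMR and 90% CI. t1/2 was descriptive.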

[2] = healthy participants administered GSK3640254; cited from earlier work
[3] = Phase I 2-way drug interaction study, safety and tolerability; assay type: in vivo, healthy adults; conditions: for overall drug interaction, tolerability and safety finding: administered alone or in combination, healthy adults
Outline: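 Open-label, fixed-sequence study in healthy men and women aged 18–55 years with BMI 18.5–31.0 kg/m2. Each drug was given alone and in combination, with a moderate-fat meal 30 min before dosing. Adverse events were monitored along with clinical laboratory values, vital signs, electrocardiography and physical examination, and summarised descriptively.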

HIV‐1 subtypes = conditions: no cross-resistance to currently approved antiretroviral treatments; cited from earlier work
[4] = dolutegravir 50 mg + GSK3640254 200 mg QD, after Day 7 dose, n = 16

dolutegravir Tmax (median [min, max]) ([1]; dolutegravir 50 mg + GSK3640254 200 mg QD, Day 7, n = 16) | dolutegravir t1/2, geometric mean (SD Ln) [1, 4] | dolutegravir Cmax, geometric mean (SD Ln) ([1]; dolutegravir 50 mg QD alone, Day 5, steady state, moderate-fat meal, plasma, n = 16) | dolutegravir t1/2, geometric mean (SD Ln) ([1]; dolutegravir 50 mg QD alone, after Day 5 dose, n = 16) | concentration at 24 h ([1]; human, plasma, 50 mg) | SMILES | GSK3640254 t1/2, geometric mean (SD Ln) [1, 4] | AUC ([1]; human, plasma, 200 mg) | Cmax ([1]; human, plasma, 200 mg) | Tmax ([1]; human, plasma, 200 mg) | concentration at 24 h ([1]; human, plasma, 200 mg) | most commonly reported adverse event [2] | contact dermatitis at the electrocardiographic electrode site ([3]; 16 participants per treatment) | overall drug interaction, tolerability and safety finding [3] | inhibition across HIV‐1 subtypes (HIV‐1 subtypes)
– | – | – | – | – | C=C(C)[C@@H]1CC[C@]2(NCCN3CCS(=O)(=O)CC3)CC[C@]3(C)[C@H](CC[C@@H]4[C@@]5(C)CC=C(C6=CC[C@@](CF)(C(=O)O)CC6)C(C)(C)[C@@H]5CC[C@]43C)[C@@H]12 [GSK3640254] | 23.42 (1.16) h | 26700 ng·h/mL | 1680 ng/mL | 5 h | 860 ng/mL | headaches | 1 event | not associated with drug–drug interactions or major tolerability or safety findings | demonstrated inhibition
3.0 (1.0, 4.5) h | 14.69 (1.13) h | 4.96 (1.18) μg/mL | 14.49 (1.13) h | 1370 ng/mL | C[C@@H]1CCO[C@H]2Cn3cc(C(=O)NCc4ccc(F)cc4F)c(=O)c(O)c3C(=O)N12 [dolutegravir, reference compound] | – | – | – | – | – | – | – | not associated with drug–drug interactions or major tolerability or safety findings | –
